Measured values: ChEMBL document CHEMBL3085773, “A general method for making peptide therapeutics resistant to serine protease degradation: application to dipeptidyl peptidase IV substrates” (J Med Chem, 2013)
The source made the active and inactive calls. No cut-off for these calls is given here. Square brackets hold non-standard residues; d marks the D form. Peptide text beside a SMILES is read from it. ξ: configuration not given here. ξAsp(3,3-Me2) = CC(C)(C(=O)O)C(N)C(=O)O; ξTle = CC(C)(C)C(N)C(=O)O

Columns and labels:
[1] = tested on: Mus musculus; assay: Toxicity in C57BL/6 mouse assessed as effect on food consumption at 1 mg/kg, ip qd administered for 7 days measured every day during compound administration; assay type: organism-based; parameters: dose 1 mg/kg, route intraperitoneal; conditions: in vivo, 168 h
Summary of the method: (§1)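 C57BL/6 mice given 1 mg/kg ip once daily for seven days, or vehicle; body weight and per-cage food intake recorded daily; water consumption measured on days 3 and 7.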

[2] = tested on: Mus musculus; assay: Toxicity in C57BL/6 mouse assessed as effect on body weight at 1 mg/kg, ip qd administered for 7 days measured every day during compound administration; assay type: organism-based; parameters: dose 1 mg/kg, route intraperitoneal; conditions: in vivo, 168 h; summary of the method: as §1
[3] = tested on: Mus musculus; assay: Antidiabetic activity in db/db mouse assessed as reduction of blood glucose AUC (0 to 480 mins) at 0.2 mg/kg, ip; assay type: functional, organism-based; parameters: dose 0.2 mg/kg
[4] = tested on: Mus musculus; assay: Antidiabetic activity in db/db mouse assessed as reduction of blood glucose level at 0.2 mg/kg, ip measured at 240 mins relative to vehicle-treated control; assay type: functional, organism-based; parameters: dose 0.2 mg/kg
Summary of the method: (§2)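 db/db mice given 8 µg/mouse peptide or PBS vehicle ip; fasting blood glucose measured before and at set times after dosing; expressed as percent change from basal FBG; 10 animals per group.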

[5] = tested on: Mus musculus; assay: Antidiabetic activity in db/db mouse assessed as reduction of blood glucose level at 0.2 mg/kg, ip after 60 mins relative to vehicle-treated control; assay type: functional; parameters: scale not given: the % may be the effect or the level left; conditions: route intraperitoneal; summary of the method: as §2
[6] = tested on: Mus musculus; assay: Antidiabetic activity in db/db mouse assessed as reduction of blood glucose level at 0.2 mg/kg, ip after 90 mins relative to vehicle-treated control; assay type: functional; parameters: scale not given: the % may be the effect or the level left; conditions: route intraperitoneal; summary of the method: as §2
[7] = target: Dipeptidyl peptidase 4 (Homo sapiens, UniProt P27487); assay: Stability of the compound assessed as recombinant human DPP4-mediated compound degradation at 0.1 mM measured after 24 hrs by reverse-phase HPLC/MS analysis; assay type: ADME; conditions: 100 µM
Summary of the method: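 GLP-1 peptides (0.1 mM) incubated at 37 °C with recombinant human DPP IV in 50 mM HEPES, 0.14 M NaCl, pH 8.0, up to 24 h; acid-quenched samples analysed by RP-HPLC-MS for intact peptide.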

[8] = tested on: Mus musculus; assay: Toxicity in C57BL/6 mouse assessed as abnormalities in brain at 1 mg/kg, ip qd measured on day 7 by necropsy analysis; assay type: organism-based; parameters: dose 1 mg/kg, route intraperitoneal; conditions: in vivo
Summary of the method: (§3)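 C57BL/6 mice dosed ip once daily for seven days at 1 mg/kg or vehicle; necropsy on day 7 after final dose; liver, kidneys, pancreas, heart and brain collected, inspected for gross abnormalities and weighed; twelve animals in study.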

[9] = tested on: Mus musculus; assay: Toxicity in C57BL/6 mouse assessed as abnormalities in heart at 1 mg/kg, ip qd measured on day 7 by necropsy analysis; assay type: organism-based; parameters: dose 1 mg/kg, route intraperitoneal; conditions: in vivo; summary of the method: as §3
[10] = tested on: Mus musculus; assay: Toxicity in C57BL/6 mouse assessed as abnormalities in pancreas at 1 mg/kg, ip qd measured on day 7 by necropsy analysis; assay type: organism-based; parameters: dose 1 mg/kg, route intraperitoneal; conditions: in vivo; summary of the method: as §3
[11] = tested on: Mus musculus; assay: Toxicity in C57BL/6 mouse assessed as abnormalities in kidney at 1 mg/kg, ip qd measured on day 7 by necropsy analysis; assay type: organism-based; parameters: dose 1 mg/kg, route intraperitoneal; conditions: in vivo; summary of the method: as §3
[12] = tested on: Mus musculus; assay: Toxicity in C57BL/6 mouse assessed as abnormalities in liver at 1 mg/kg, ip qd measured on day 7 by necropsy analysis; assay type: organism-based; parameters: dose 1 mg/kg, route intraperitoneal; conditions: in vivo; summary of the method: as §3
[13] = tested on: Mus musculus; assay: Toxicity in C57BL/6 mouse assessed as change in brain weight at 1 mg/kg, ip qd measured on day 7 by necropsy analysis; assay type: organism-based; parameters: dose 1 mg/kg, route intraperitoneal; conditions: in vivo; summary of the method: as §3
[14] = tested on: Mus musculus; assay: Toxicity in C57BL/6 mouse assessed as change in heart weight at 1 mg/kg, ip qd measured on day 7 by necropsy analysis; assay type: organism-based; parameters: dose 1 mg/kg, route intraperitoneal; conditions: in vivo; summary of the method: as §3
[15] = tested on: Mus musculus; assay: Toxicity in C57BL/6 mouse assessed as change in pancreas weight at 1 mg/kg, ip qd measured on day 7 by necropsy analysis; assay type: organism-based; parameters: dose 1 mg/kg, route intraperitoneal; conditions: in vivo; summary of the method: as §3
[16] = tested on: Mus musculus; assay: Toxicity in C57BL/6 mouse assessed as change in liver weight at 1 mg/kg, ip qd measured on day 7 by necropsy analysis; assay type: organism-based; parameters: dose 1 mg/kg, route intraperitoneal; conditions: in vivo; summary of the method: as §3
[17] = tested on: Mus musculus; assay: Toxicity in C57BL/6 mouse assessed as change in kidney weight at 1 mg/kg, ip qd measured on day 7 by necropsy analysis; assay type: organism-based; parameters: dose 1 mg/kg, route intraperitoneal; conditions: in vivo; summary of the method: as §3
[18] = tested on: Mus musculus; assay: Toxicity in C57BL/6 mouse assessed as effect on water consumption at 1 mg/kg, ip qd administered for 7 days measured on day 3 and day 7; conditions: in vivo, 168 h
[19] = target: T1, Trypsin (Sus scrofa, UniProt P00761); assay: Stability of the compound assessed as half life of porcine pancreatic trypsin-mediated compound degradation at 0.1 mM by reverse-phase HPLC/MS analysis; assay type: ADME; conditions: pig
[20] = target: alpha-lytic protease (alpha-LP) (Lysobacter enzymogenes, UniProt P00778); assay: Stability of the compound assessed as half life of Lysobacter enzymogenes alpha-LP-mediated compound degradation at 0.1 mM by reverse-phase HPLC/MS analysis; assay type: ADME
[21] = target: DPP4 (dipeptidyl peptidase 4) (Sus scrofa, UniProt P22411); assay: Stability of the compound assessed as porcine DPP4-mediated compound degradation measured intact level at 0.1 mM measured at 30 mins by reverse-phase HPLC/MS analysis; assay type: ADME; conditions: pig, read-out: Stability
Summary of the method: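 Synthetic hexapeptides (0.1 mM) incubated at 37 °C with 10 mU/mL DPP IV purified from porcine kidney in 50 mM HEPES, 0.14 M NaCl, pH 8.0; intact peptide by HPLC-MS, expressed as percent of time-zero value.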

[22] = target: T1, Trypsin; assay: Stability of the compound assessed as porcine pancreatic trypsin-mediated compound degradation at 0.1 mM after 5 hrs by reverse-phase HPLC/MS analysis; assay type: ADME; conditions: pig, isolated protein, 100 µM
[23] = target: Chymotrypsinogen A (Bos taurus) (UniProt P00766); assay: Stability of the compound assessed as bovine pancreatic chymotrypsin-mediated compound degradation measured intact level at 0.1 mM after 0.6 hrs by reverse-phase HPLC/MS analysis; conditions: cow

T1 sequence (P00761 whole entry): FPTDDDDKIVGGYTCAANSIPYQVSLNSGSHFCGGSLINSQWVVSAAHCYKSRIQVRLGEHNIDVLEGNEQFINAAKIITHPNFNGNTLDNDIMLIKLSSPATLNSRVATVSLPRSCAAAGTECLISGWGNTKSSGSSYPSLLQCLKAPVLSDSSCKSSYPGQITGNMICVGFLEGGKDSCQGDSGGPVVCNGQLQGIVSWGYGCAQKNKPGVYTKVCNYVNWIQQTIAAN
Sequence of DPP4 (dipeptidyl peptidase 4) (P22411 whole entry): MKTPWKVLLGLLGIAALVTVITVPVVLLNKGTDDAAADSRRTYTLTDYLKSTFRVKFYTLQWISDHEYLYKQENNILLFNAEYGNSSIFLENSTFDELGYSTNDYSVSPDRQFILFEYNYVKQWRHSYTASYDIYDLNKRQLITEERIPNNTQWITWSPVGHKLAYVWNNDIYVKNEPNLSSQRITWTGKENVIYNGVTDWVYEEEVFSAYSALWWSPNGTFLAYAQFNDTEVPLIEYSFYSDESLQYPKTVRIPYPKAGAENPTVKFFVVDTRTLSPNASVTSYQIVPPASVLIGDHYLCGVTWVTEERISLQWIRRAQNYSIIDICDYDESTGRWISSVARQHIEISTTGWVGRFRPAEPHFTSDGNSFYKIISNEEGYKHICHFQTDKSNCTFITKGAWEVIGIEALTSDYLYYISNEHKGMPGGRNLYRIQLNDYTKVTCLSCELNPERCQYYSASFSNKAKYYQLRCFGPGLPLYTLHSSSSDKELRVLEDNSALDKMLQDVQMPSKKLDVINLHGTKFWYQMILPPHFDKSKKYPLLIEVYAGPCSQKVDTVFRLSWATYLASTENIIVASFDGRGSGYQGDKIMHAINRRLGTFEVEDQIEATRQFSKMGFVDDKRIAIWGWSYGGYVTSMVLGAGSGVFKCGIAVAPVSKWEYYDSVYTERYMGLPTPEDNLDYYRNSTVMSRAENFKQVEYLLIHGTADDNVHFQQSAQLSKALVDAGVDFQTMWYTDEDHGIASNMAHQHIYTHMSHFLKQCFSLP
Sequence of alpha-lytic protease (alpha-LP) (P00778 whole entry): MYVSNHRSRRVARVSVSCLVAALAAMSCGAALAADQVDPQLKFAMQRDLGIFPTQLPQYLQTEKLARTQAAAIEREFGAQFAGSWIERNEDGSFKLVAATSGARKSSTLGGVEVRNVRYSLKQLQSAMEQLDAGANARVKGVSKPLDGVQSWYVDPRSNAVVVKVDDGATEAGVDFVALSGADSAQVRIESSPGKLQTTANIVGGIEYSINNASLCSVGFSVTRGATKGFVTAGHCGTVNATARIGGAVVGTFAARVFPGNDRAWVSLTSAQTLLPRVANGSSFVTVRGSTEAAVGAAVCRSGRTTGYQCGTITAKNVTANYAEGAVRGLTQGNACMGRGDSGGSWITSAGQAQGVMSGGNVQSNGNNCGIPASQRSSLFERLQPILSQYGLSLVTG
Sequence of Dipeptidyl peptidase 4 (P27487 whole entry): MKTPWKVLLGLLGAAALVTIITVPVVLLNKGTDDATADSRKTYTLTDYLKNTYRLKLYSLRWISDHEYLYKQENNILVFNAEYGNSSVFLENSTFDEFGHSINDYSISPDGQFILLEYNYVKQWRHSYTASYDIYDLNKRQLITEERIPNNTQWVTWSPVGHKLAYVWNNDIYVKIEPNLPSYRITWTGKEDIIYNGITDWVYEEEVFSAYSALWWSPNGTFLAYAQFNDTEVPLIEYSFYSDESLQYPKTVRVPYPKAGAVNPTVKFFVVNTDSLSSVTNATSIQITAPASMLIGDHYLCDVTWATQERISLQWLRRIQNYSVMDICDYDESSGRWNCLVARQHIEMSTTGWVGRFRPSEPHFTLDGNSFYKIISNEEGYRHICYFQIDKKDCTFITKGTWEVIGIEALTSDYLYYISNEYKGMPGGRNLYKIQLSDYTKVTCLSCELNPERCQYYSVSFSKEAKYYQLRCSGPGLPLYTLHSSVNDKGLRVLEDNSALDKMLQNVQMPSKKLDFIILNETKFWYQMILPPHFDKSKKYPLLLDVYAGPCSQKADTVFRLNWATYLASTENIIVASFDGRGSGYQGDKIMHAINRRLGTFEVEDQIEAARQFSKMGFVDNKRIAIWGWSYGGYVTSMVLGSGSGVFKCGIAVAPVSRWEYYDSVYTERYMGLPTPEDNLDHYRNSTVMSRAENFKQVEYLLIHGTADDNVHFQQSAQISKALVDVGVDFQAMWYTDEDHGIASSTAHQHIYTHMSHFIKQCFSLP

With `CC[C@H](C)[C@H](NC(=O)[C@H](Cc1ccccc1)NC(=O)[C@H](CCC(=O)O)NC(=O)[C@H](CCCCN)NC(=O)[C@H](C)NC(=O)[C@H](C)NC(=O)[C@H](CCC(N)=O)NC(=O)CNC(=O)[C@H](CCC(=O)O)NC(=O)[C@H](CC(C)C)NC(=O)[C@H](Cc1ccc(O)cc1)NC(=O)[C@H](CO)NC(=O)[C@H](CO)NC(=O)[C@@H](NC(=O)[C@H](CC(=O)O)NC(=O)[C@H](CO)NC(=O)[C@@H](NC(=O)[C@H](Cc1ccccc1)NC(=O)[C@@H](NC(=O)CNC(=O)C(NC(=O)[C@H](C)NC(=O)[C@@H](N)Cc1c[nH]cn1)C(C)(C)C(=O)O)[C@@H](C)O)[C@@H](C)O)C(C)C)C(=O)N[C@@H](C)C(=O)N[C@@H](Cc1c[nH]c2ccccc12)C(=O)N[C@@H](CC(C)C)C(=O)N[C@H](C(=O)N[C@@H](CCCCN)C(=O)NCC(=O)N[C@@H](CCCNC(=N)N)C(N)=O)C(C)C` (stereo partly drawn) the Activity [1] was “Non-toxic”, the Activity [2] was “Non-toxic” and the Activity [3] was “Active”. For the same compound, the Activity [4] was “inactive”, the Activity [5] was 50% and the Activity [6] was 45%. For the same compound, the Stability [7] was “Stable”, the Activity [8] was “Non-toxic” and the Activity [9] was “Non-toxic”. The Activity [10] was “Non-toxic”, the Activity [11] was “Non-toxic” and the Activity [12] was “Non-toxic”. The Activity [13] was “Non-toxic”, the Activity [14] was “Non-toxic” and the Activity [15] was “Non-toxic”. The Activity [16] was “Non-toxic”, the Activity [17] was “Non-toxic” and the Activity [18] was “Non-toxic”.

Work on `CC(C)C[C@H](NC(=O)[C@@H](N)CC(C)C)C(=O)N1CCC[C@H]1C(=O)N[C@@H](CCCNC(=N)N)C(=O)N[C@H](C(=O)N[C@@H](C)C(=O)N[C@@H](CC(N)=O)C(=O)NCC(=O)N[C@@H](CO)C(=O)N[C@@H](CO)C(=O)N[C@@H](Cc1ccccc1)C(=O)N[C@H](C(=O)N[C@H](C(=O)N[C@H](C(=O)O)C(C)C)[C@@H](C)O)C(C)C)C(C)C` (H-LLPRVANGSSFVTV-OH) yielded a half-life at 100 µM [19] of 24 min and a half-life at 100 µM [20] of 24 min.

With `CC[C@H](C)[C@H](NC(=O)[C@@H]1CCCN1C(=O)[C@H](C)N)C(=O)N[C@@H](CO)C(=O)N[C@@H](Cc1c[nH]c2ccccc12)C(=O)N[C@@H](CO)C(=O)O` (H-APISWS-OH) the remaining at 0.5 h, 100 µM [21] was < 70%.

For `CC(C)[C@H](NC(=O)C(NC(=O)[C@H](Cc1c[nH]c2ccccc12)NC(=O)[C@H](C)NC(=O)C(NC(=O)[C@H](Cc1ccccc1)NC(=O)C(NC(=O)[C@H](CCCCN)NC(=O)[C@H](C)NC(=O)[C@H](C)NC(=O)[C@H](CCC(N)=O)NC(=O)CNC(=O)[C@H](CCC(=O)O)NC(=O)C(NC(=O)[C@H](Cc1ccc(O)cc1)NC(=O)[C@H](CO)NC(=O)[C@H](CO)NC(=O)[C@@H](NC(=O)[C@H](CC(=O)O)NC(=O)[C@H](CO)NC(=O)C(NC(=O)[C@H](Cc1ccccc1)NC(=O)[C@@H](NC(=O)CNC(=O)C(NC(=O)[C@H](C)NC(=O)[C@@H](N)Cc1c[nH]cn1)C(C)(C)C(=O)O)[C@@H](C)O)C(C)(C)C)C(C)C)C(C)(C)C)C(C)(C)C(=O)O)C(C)(C)C)C(C)(C)C)C(=O)N[C@@H](CCCCN)C(=O)NC(C(=O)N[C@@H](CCCNC(=N)N)C(N)=O)C(C)(C)C(=O)O` (stereo partly drawn) (H-HA[ξAsp(3,3-Me2)]GTF[ξTle]SDVSSY[ξTle]EGQAAK[ξAsp(3,3-Me2)]F[ξTle]AW[ξTle]VK[ξAsp(3,3-Me2)]R-NH2), the Stability [22] was “Stable” and the remaining at 0.6 h, 100 µM [23] was 50%.
